The subject of data set [1] is HepG2. Kind of data set: Upregulation of LDL receptor expression in human HepG2 cells assessed as DiI-LDL uptake after 19 hrs. It is filed as functional. Particulars: HepG2, 19 h. The method in brief: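 HepG2 cells were grown 2-3 days in DMEM/F-12 with 10% FBS, then given compound in medium with 10% delipoprotein serum for 19 h at 37 °C. DiI-labelled human LDL was then added for 5 h, with 30-50-fold unlabelled LDL defining nonspecific uptake. Specific fluorescence per protein is expressed as % of control. EC25 is the concentration giving 25% up-regulation (n = 1).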

Data set [2] deals with T1, Sterol O-acyltransferase 1 (Rattus norvegicus, UniProt O70536).
T1 sequence (O70536 whole entry): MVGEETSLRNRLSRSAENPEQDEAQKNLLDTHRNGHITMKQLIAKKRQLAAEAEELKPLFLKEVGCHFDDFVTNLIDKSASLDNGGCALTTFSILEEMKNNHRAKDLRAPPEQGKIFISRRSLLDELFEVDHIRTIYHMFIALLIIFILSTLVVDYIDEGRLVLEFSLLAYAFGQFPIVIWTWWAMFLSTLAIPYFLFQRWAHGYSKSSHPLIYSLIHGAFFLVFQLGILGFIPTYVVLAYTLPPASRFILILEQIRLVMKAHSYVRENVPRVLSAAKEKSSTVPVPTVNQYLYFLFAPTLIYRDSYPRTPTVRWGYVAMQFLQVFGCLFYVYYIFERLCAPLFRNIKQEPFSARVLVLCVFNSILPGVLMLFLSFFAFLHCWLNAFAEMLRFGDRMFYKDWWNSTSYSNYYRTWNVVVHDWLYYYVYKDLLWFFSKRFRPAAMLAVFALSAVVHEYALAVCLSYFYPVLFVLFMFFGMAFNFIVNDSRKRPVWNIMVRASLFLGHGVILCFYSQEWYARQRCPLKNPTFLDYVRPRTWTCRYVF
Put plainly: Inhibition of rat macrophages ACAT. The method in brief: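 ACAT was taken from rat macrophages, and inhibition was measured once (n = 1).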

Data set [3] relates to Hamster. Put plainly: Antihyperlipidemic activity in high-cholesterol diet fed hamster model assessed as reduction of plasma total LDL cholesterol level at 10 mg/kg, po administered qd for 7 days. Further details: scale not given: the % may be the effect or the level left. It is filed as functional, Cricetinae. Summed up:
(§1)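 Hamsters fed a rich diet for 1 week were dosed orally by gavage once daily for 1 week. Plasma total cholesterol and LDL-C were then measured. Values are mean ± SEM.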

For data set [4], the system named is Hamster. Kind of data set: Antihyperlipidemic activity in high-cholesterol diet fed hamster model assessed as reduction of plasma total cholesterol level at 10 mg/kg, po administered qd for 7 days. Format: functional, Cricetinae. Also noted: scale not given: the % may be the effect or the level left. The method in brief:
as §1

Data set [5] concerns Hamster. Put plainly: Antihyperlipidemic activity in high-cholesterol diet fed hamster model assessed as reduction of plasma total LDL cholesterol level at 30 mg/kg, po administered qd for 7 days. It is filed as functional, Cricetinae. Further details: scale not given: the % may be the effect or the level left. Summed up:
as §1

The nature of data set [6]: Cmax in hamster at 10 mg/kg. Format: ADME, organism-based. Particulars: cricetinae, in vivo. Also noted: dose 10 mg/kg. The method in brief:
(§2)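 Male hamsters received a single oral dose of 10 mg/kg as the sodium salt, and serum drug concentration was followed over time. Values are mean ± SEM, n = 3.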

For data set [7], the system named is Hamster. Put plainly: Antihyperlipidemic activity in high-cholesterol diet fed hamster model assessed as reduction of plasma total cholesterol level at 30 mg/kg, po administered qd for 7 days. Format: functional, Cricetinae. Further details: scale not given: the % may be the effect or the level left. The method in brief: as §1
The nature of data set [8]: Solubility in phosphate buffer at pH 7.4 by HPLC analysis. It is filed as physicochemical. Summed up: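 Solubility in phosphate buffer was measured at room temperature, with the dissolved amount quantified by HPLC.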
Data set [9] has as its system Hamster. Put plainly: Antihyperlipidemic activity in high-cholesterol diet fed po dosed hamster model assessed as reduction of plasma total LDL cholesterol level administered qd for 7 days. Format: functional, organism-based. As to conditions: Cricetinae. Summed up: as §1
The subject of data set [10] is Hamster. Put plainly: Antihyperlipidemic activity in high-cholesterol diet fed po dosed hamster model assessed as reduction of plasma total cholesterol level administered qd for 7 days. It is filed as functional, organism-based. Particulars: Cricetinae. Summed up:
as §1

Data set [11] in a line: AUC (0 to 360 mins) in hamster at 10 mg/kg. Format: ADME, organism-based. Also noted: time < 6 hr, dose 10 mg/kg. As to conditions: cricetinae, plasma. Summed up: as §2
The subject of data set [12] is HepG2. Kind of data set: Increase of [125I]LDL cholesterol degradation in human HepG2 cells. It is filed as functional, cell-based.
Data set [13] relates to HepG2. Put plainly: Upregulation of LDL receptor expression in human HepG2 cells at 1 uM in presence of ARH-specific siRNA. Format: functional, cell-based.

In brackets after ≈: the same amount, converted by molar mass. Activity calls are given as the source filed them. The rule behind the calls is not given here. Some results are limits rather than exact numbers.

One may read the EC25 as the point of the concentration-response curve where the effect stands at 25%. For orientation: IC50 means the concentration at which inhibition is half-maximal. The Cmax is the maximum level reached in the sampled fluid or tissue. What is called solubility is the concentration that dissolves in the medium under given conditions. In general, AUC(0-t) refers to exposure summed from dosing to a finite time, without extrapolation to infinity.

Turning to `COc1cccc(C2(C(=O)NS(=O)(=O)Oc3c(C)cccc3C)CCN(c3ccccc3OC)CC2)c1`, the EC25 in the data set on HepG2 [1] was > 10 µM. Besides, in data set [2], inhibition was half-maximal at 410 nM (IC50).

Regarding `CCCCn1c(=O)c(NC(=O)Nc2c(C(C)C)cc(N)cc2C(C)C)c(-c2cccc(OCCCO)c2)c2cccnc21.Cl.O`, the Activity with Hamster [3] is -31%; with Hamster [4], -29%. For the same compound, the EC25 in the data set on HepG2 [1] came to 0.49 µM. This compound yielded an IC50 in [2] of 31 nM.

For the compound `COc1cccc(C2(C(=O)NS(=O)(=O)Oc3ccccc3C3CCCC3)CCN(c3ccccc3OC)CC2)c1`, in the data set with HepG2 [1], the EC25 was 0.69 µM. Besides, the IC50 in data set [2] is > 1000 nM.

As for `CCCc1ccccc1OS(=O)(=O)NC(=O)C1(c2cccc(OC)c2)CCN(c2ccccc2OC)CC1`, the EC25 with HepG2 [1] stood at 4.07 µM. For the same compound, in data set [2], the IC50 was > 1000 nM.

Regarding `COc1cccc(C2(C(=O)NS(=O)(=O)Oc3c(C(C)C)cccc3C(C)C)CCNCC2)c1`, the EC25 with HepG2 [1] is > 10 µM. For the same compound, the IC50 in data set [2] is > 1000 nM.

As for `COc1cccc(C2(C(=O)NS(=O)(=O)Oc3c(C(C)C)cccc3C(C)C)CCN(c3ccccc3OC)CC2)c1` [listing 1 of 2 here], the Activity is -25% in the data set with Hamster [5], -18% in the data set on Hamster [3], -10% in the data set on Hamster [4] and -17% in the data set on Hamster [7]. This compound returned a Cmax in data set [6] of 13 ng/mL. The concentration for an effect of 25% (EC25) in the data set with HepG2 [1] amounted to 0.37 µM. Moreover, the IC50 in data set [2] was found to be 330 nM.

In the case of `COc1cccc(C2(C(=O)NS(=O)(=O)Oc3c(C(C)C)cccc3C(C)C)CCN(c3nccc(C(F)(F)F)n3)CC2)c1`, in the data set on HepG2 [1], the EC25 was > 10 µM. In [2], the IC50 was > 1000 nM.

The compound `COc1cccc(C2(C(=O)NS(=O)(=O)Oc3c(C(C)C)cccc3C(C)C)CCN(c3ccccc3)CC2)c1` showed a solubility in [8] of 180 µg/mL (≈ 327 µM). Further, in the data set with HepG2 [1], the EC25 worked out at 1.52 µM. Also, the IC50 in data set [2] was > 1000 nM.

In the case of `COc1cccc(C2(C(=O)NS(=O)(=O)Oc3c(C(C)C)cccc3C(C)C)CCN(c3ccccc3OC)CC2)c1` [listing 2 of 2 here], the Activity entry with Hamster [9] and in the data set on Hamster [10] was “Dose-dependent effect” throughout.

Consider `COc1cccc(C2(C(=O)NS(=O)(=O)Oc3c(C(C)C)cccc3C(C)C)CCN(c3nc4ccccc4s3)CC2)c1`, for which the solubility in data set [8] is 3 µg/mL (≈ 4.94 µM). Further, the EC25 in the data set with HepG2 [1] is 0.26 µM. Besides, the IC50 in data set [2] was > 1000 nM.

The compound `COc1cccc(C2(C(=O)[N-]S(=O)(=O)Oc3c(C(C)C)cccc3C(C)C)CCN(c3ncccn3)CC2)c1.[Na+]` had a solubility in data set [8] of 230 µg/mL. This compound gave a Cmax in [6] of 290 ng/mL. This compound registered an AUC(0-t) at 6 h in data set [11] of 1090 ng·h/mL.

In [8], `CC(C)c1cccc(C(C)C)c1OS(=O)(=O)NC(=O)C1(c2cccc(O)c2)CCN(c2ncccn2)CC1` displayed a solubility of 200 µg/mL (≈ 371 µM). Also, the EC25 with HepG2 [1] is > 10 µM.

Regarding `COc1cccc(C2(C(=O)NS(=O)(=O)Oc3c(C(C)C)cccc3C(C)C)CCN(C)CC2)c1`, the EC25 in the data set on HepG2 [1] was > 10 µM. The IC50 in data set [2] is > 1000 nM.

For `COc1cccc(C2(C(=O)NS(=O)(=O)Oc3c(C(C)C)cccc3C(C)C)CCN(c3ncccn3)CC2)c1`, the Activity result in the data set on Hamster [9], in the data set with Hamster [10] and in the data set with HepG2 [12] was “Dose-dependent effect” throughout. In the data set with HepG2 [13], the result was inactive.

In the case of `CC(C)c1c(C(=O)Nc2ccccc2)c(-c2ccccc2)c(-c2ccc(F)cc2)n1CC[C@@H](O)C[C@@H](O)CC(=O)O`, the outcome in the data set on HepG2 [13] was Active.

Consider `CC(C)c1cccc(C(C)C)c1OS(=O)(=O)NC(=O)C1(c2cccc(OCCCO)c2)CCN(c2ncccn2)CC1`, for which, in [8], the solubility is > 200 µg/mL. The concentration for an effect of 25% (EC25) with HepG2 [1] is > 10 µM.

With `COc1cccc(C2(C(=O)N(C)S(=O)(=O)Oc3c(C(C)C)cccc3C(C)C)CCN(c3ncccn3)CC2)c1`, in data set [8], the solubility was < 0.3 µg/mL. Also, the concentration for an effect of 25% (EC25) in the data set with HepG2 [1] was > 10 µM. In [2], the IC50 is > 1000 nM.
